# Bioassay records deposited in PubChem by several laboratories.
# Sampled rows, rich in hits. Any-hit rate of the full collection: about 7.4%.
# JNK3 blocker = JNK3 (human) kinase inhibition | P53779 | purified JNK3 kinase activity, HTS | inhibition, % at 8 µM | 0.61% of 60,000 active | AID 746; in the data active = inhibition above about 17%
# M1 antag = antagonists of rat M1 muscarinic receptor; P08482; CHO-M1 cells, Fluo-4 calcium, ACh EC80 antagonist mode; hits give low values; B-score at 10 µM; 3.4% of 64,000 active; AID 628;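 active = calcium fluorescence response, raw or row-and-column corrected B-score, differing from the plate sample mean either way at a set confidence level, mostly lower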
# S1P1 ag-PAM = activates or potentiates agonism at human S1P1 receptor; P21453; S1P1 CRE-bla cells, forskolin, beta-lactamase FRET, potentiator mode; S1P1 agonist co-added at EC20, 2 nM; 100% = saturating reference agonist, 0% = basal; activation, % at 9.5 µM; 0.57% of 56,000 active; AID 449;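 active = activation above a cutoff set at the mean activation of all tested compounds plus 3 SD, cut at about 54% in these data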;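 note: forskolin at 4 µM as EC80 and the EC20 agonist is SEW2871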
# Jurkat viability = cytotoxicity toward Jurkat cells; Jurkat E6.1 viability, ATP luminescence, 48 h; inhibition, % at 4 µM; 1.2% of 56,000 active; AID 463;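 active = inhibition above the mean inhibition of all tested compounds plus 3 SD, cut at about 28% in these data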
# M1 ag = M1 muscarinic receptor agonism; CHO-M1 cells, Fluo-4 calcium fluorescence, agonist mode; hits give high values; B-score at 10 µM; 3% of 64,000 active;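 active = fluorescence rise, raw or as B-score row- and column-corrected plate score, outside the 99.7% band of its plate's samples, either direction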
# S1P3 agonist = activates the human S1P3 receptor; Q99500; S1P3 NFAT-BLA reporter cells, agonism, FRET ratio; relative to 1 µM S1P, basal subtracted; activation, % at 4.5 µM; 0.1% of 60,000 active; AID 373;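 active = activation above the screen-wide mean plus 3 SD, cut at about 4.5% in these data, passing the limit was not always enough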
# Target sequence (Q99500 whole entry, looked up): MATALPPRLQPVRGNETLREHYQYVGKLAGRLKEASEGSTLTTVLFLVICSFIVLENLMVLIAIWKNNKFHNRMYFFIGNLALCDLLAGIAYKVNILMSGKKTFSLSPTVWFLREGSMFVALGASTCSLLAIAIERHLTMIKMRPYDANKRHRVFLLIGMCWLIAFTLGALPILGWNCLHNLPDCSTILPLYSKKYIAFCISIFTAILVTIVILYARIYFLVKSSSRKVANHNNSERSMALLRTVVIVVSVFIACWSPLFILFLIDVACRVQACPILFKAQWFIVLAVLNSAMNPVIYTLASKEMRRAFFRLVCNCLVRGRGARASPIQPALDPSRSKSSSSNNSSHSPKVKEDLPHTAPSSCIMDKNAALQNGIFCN
#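 Benchmarks: high control 1 µM S1P / System: stable CHO line with human S1P3, Gα16, NFAT-BLA reporter / Dosing: single compound concentration, 4.5 µM final / Timing: 4 h compound at 37 °C, 2 h substrate at RT / Measured by: FRET β-lactamase substrate fluorescence, excitation 405 nm, 460/535 nm emission ratio, background-subtracted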
# M1 antag conf = M1 muscarinic receptor (rat) antagonism, confirmed | shares compounds with M1 antag | CHO-M1 cells, Fluo-4 calcium, ACh EC80 antagonism; hits give low values | calcium response (max-min fluorescence) at 10 µM | 43% of 1,700 active | AID 677;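 active = calcium response below the same-plate mean of wells given acetylcholine alone at its 80%-effect dose, minus 3 SD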
# mGluR4 antag = selectivity test for M1 antagonists: human mGluR4 receptor; CHO-mGluR4 calcium flux, Fluo-4 fluorescence, glutamate EC80; hits give low values; fluorescence response (max-min) at 10 µM; shares compounds with M1 antag; 0.9% of 1,700 active;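 active = fluorescence response below the plate's average for near-maximal glutamate wells, less 3 SD of those wells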;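 note: raw unnormalized fluorescence span taken in the window right after glutamate addition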
# Numbers stand for hits; – = inactive; · = no result shown.
SMILES,JNK3 blocker,M1 antag,S1P1 ag-PAM,Jurkat viability,M1 ag,S1P3 agonist,M1 antag conf,mGluR4 antag
CC(=O)c1ccccc1OCCCN1CCCCC1,–,-2.3,–,–,–,–,356,–
Cc1cc(-n2ccc(=O)[nH]c2=O)nc(-c2ccccc2)n1,–,–,–,–,–,–,·,·
O=S(=O)(CCN1CCN(C(c2ccccc2)c2ccccc2)CC1)C(F)(F)F,–,-3.8,–,–,–,–,387,–
COc1ccc(-c2nc(C#N)c(NC(C)c3ccccc3)o2)cc1OC (stereo not drawn),–,–,–,–,–,–,·,·
CN(C1CCCCC1)S(=O)(=O)c1ccc(-n2cnnn2)cc1,–,-2.1,–,–,–,–,–,–
CCN1C(=O)/C(=C\N2CCCCCC2)SC1=S,–,-8.7,–,–,–,–,16,–
Cc1onc(-c2ccccc2Cl)c1C(=O)Nc1ccc(-n2nncc2-c2ccco2)cc1,·,-1.9,·,·,–,·,379,–
CCOC(=O)N1CCN(c2c(NCCCN(CC)Cc3ccccc3)c(=O)c2=O)CC1,–,–,–,–,–,–,·,·
N#Cc1nc(COc2cccc(Cl)c2)oc1N1CCN(c2ccccc2)CC1,–,–,–,–,–,–,·,·
O=C(O)CCC(=O)Nc1ccc(S(=O)(=O)Nc2nccs2)cc1,–,-11.4,–,·,–,–,–,–
Cc1nn(C)c(C)c1CN(C)C(=O)c1cc2n(n1)C(C(F)(F)F)CC(c1cccs1)N2 (stereo not drawn),–,-3.46,–,–,–,–,–,–
c1cncc(C(c2nnnn2C2CCCC2)N2CCCC2)c1 (stereo not drawn),–,-2,–,–,–,–,–,–
CCn1c(=O)cc(OCC(=O)Nc2cccnc2)c2ccccc21,–,-1.7,–,–,–,–,–,–
c1ccc(Oc2cccc(NC3=NCCC3)c2)cc1,–,-3.5,–,–,–,–,393,–
CCC(NC(C)C)C(O)c1ccc(O)c(O)c1 (stereo not drawn),–,-14.2,–,·,–,–,–,–
COc1ccc(Cc2nc(-c3ccccc3)no2)cc1,–,-2.1,–,–,–,–,–,–
CC1=CC(C)(C)N2C(=O)C3(SCC(=O)N3c3ccc(O)cc3)c3cc(C)cc1c32 (stereo not drawn),–,–,–,–,–,–,·,·
COc1nc(NC(C)=O)nc(C)c1Br,·,-10,·,·,–,·,–,–
O=C1c2cccnc2C(=O)N1CO,–,-2.4,–,–,–,–,–,–
Cc1nc2ccccc2c2oc(C(=O)NCC3COc4ccccc4O3)cc12 (stereo not drawn),–,–,–,–,–,–,·,·
COc1ccc(CN2CCN(c3ccccn3)CC2)cc1OCc1ccccc1,–,-2.7,·,–,–,–,573,–
O=C(NCCN1CCOCC1)c1cc2sccc2n1Cc1ccc(Cl)cc1,–,-4.5,–,–,–,–,349,–
O=C(CN1CCOCC1)N1CCN(S(=O)(=O)c2ccccc2)C1c1ccccc1 (stereo not drawn),–,–,–,–,–,–,·,·
Cc1ccc(N2C(=O)CSC23C(=O)Nc2ccccc23)cc1 (stereo not drawn),–,-3.2,–,–,–,–,–,–
CCOC(=O)C1CCCN(c2c(N3CCN(c4ccccn4)CC3)c(=O)c2=O)C1 (stereo not drawn),–,–,–,–,–,–,·,·
SMILES,JNK3 blocker,M1 antag,S1P1 ag-PAM,Jurkat viability,M1 ag,S1P3 agonist,M1 antag conf,mGluR4 antag
c1cc2c3c(cccc3c1)C(N1CCCCC1)=N2,–,-6.8,–,–,–,–,224,–
CCCOC(=O)C1=C(C)NC2=C(C(=O)CCC2)C1c1ccc(N(C)C)cc1 (stereo not drawn),–,-8.23,–,–,–,–,248,–
O=c1c2ccccc2nnn1CSc1ccc2c(c1)OCCO2,–,–,–,–,–,–,·,·
CC(C)(C)c1ccccc1OCCN1CCCC1,–,-11,–,–,–,–,176,–
O=c1cc(-c2ccccc2)c2ccc(O)c(CN3CCCCC3)c2o1,–,–,–,–,–,–,·,·
CCOc1ccccc1C1C(C(=O)Nc2ccccc2OC)=C(C)Nc2nnnn21 (stereo not drawn),–,–,–,–,–,–,·,·
COc1ccc2nc(NC(=O)CSc3nnc(-c4ccoc4C)n3C)sc2c1,–,-11.3,–,–,–,–,–,–
COc1ccc(C(=O)Nn2c(SCC(=O)NCC3CCCO3)nc3ccccc3c2=O)cc1 (stereo not drawn),–,-6.9,–,–,–,–,–,–
CNC(=O)c1cc2cc(Cl)cc(OC)c2oc1=O,–,–,·,–,–,–,·,·
COCCCN(C(=O)Nc1ccccc1)C(C)c1ccncc1 (stereo not drawn),–,–,–,–,–,–,·,·
OC(C#CCN1CCCCC1)c1ccccc1 (stereo not drawn),–,-2.6,–,–,–,–,–,–
Cc1cccc(C)c1OCC(=O)Nc1cccc(NC(=O)c2ccco2)c1,–,–,–,–,–,–,·,·
Cc1cc(C(=O)OCc2nnc(-c3ccccc3)o2)c(C)n1-c1ccccc1,·,–,·,·,–,·,·,·
COc1ccc(C(C(C(=O)c2ccco2)N2CCOCC2)N2CCOCC2)cc1 (stereo not drawn),–,–,–,–,–,–,·,·
CSc1ccc(C(C(C(=O)c2cccs2)N2CCOCC2)N2CCOCC2)cc1 (stereo not drawn),–,-3.4,–,–,–,–,–,–
COc1cccc(-c2cc(C(=O)NCCc3ccccc3)no2)c1,·,–,·,·,–,·,·,·
Clc1ccccc1OCCCCN1CCCC1,–,-1.7,–,–,–,–,–,–
COc1ccc(C)cc1NC(=O)c1cc2c(C)nc3ccccc3c2o1,–,–,–,–,–,–,·,·
O=C(NCCN1CCCC1)c1ccc2c(c1)N(Cc1ccc(F)cc1)C(=O)c1ccccc1S2=O (stereo not drawn),–,-1.1,–,–,–,–,–,–
CC(C)n1c(CCC(=O)O)ccc1-c1ccccc1,–,–,–,–,–,–,·,·
O=C(N1CCN(CCO)CC1)N1c2ccccc2C=Cc2ccccc21,–,-3.2,–,–,–,–,437,–
CC(=O)Nc1ccc(S(=O)(=O)N2CCN(c3nc(NC4CCCC4)c4ccccc4n3)CC2)cc1,–,-2.8,–,–,–,–,514,–
Cc1ccc(S(=O)(=O)NCCCOC(=O)Nc2ccncc2)cc1,–,–,–,–,–,–,·,·
Cc1ccc(N2CC(c3nc4ccccc4n3C)CC2=O)cc1C (stereo not drawn),–,-4.1,–,–,–,–,447,–
COc1cccc(CNc2nc3ccccc3n2CCN2CCCCC2)c1,–,-4.3,–,–,–,–,–,–
